Measured values as given in ChEMBL document CHEMBL3797060, “Discovery of 5-Chloro-1-(5-chloro-2-(methylsulfonyl)benzyl)-2-imino-1,2-dihydropyridine-3-carboxamide (TAK-259) as a Novel, Selective, and Orally Active α1D Adrenoceptor Antagonist with Antiurinary Frequency Effects: Reducing Human Ether-a-go-go-Related Gene (hERG) Liabilities” (J Med Chem, 2016).
pIC50, pKi: −log10 of the molar value.

Key:
Rattus norvegicus [1] = assay: Inhibition of nonvoiding contractions during urinary storage phase in iv dosed Wistar rat with bladder outlet obstruction after 10 mins by cystometrogram; assay type: functional
Urinary bladder = assay: Inhibition of (R)-(-)-phenylephrine hydrochloride-induced contractions in Wistar rat bladder with outlet obstruction treated every 30 minutes post (R)-(-)-phenylephrine hydrochloride challenge; assay type: functional
[2] = Cmax in rat at 1 mg/kg, po administered via cassette dosing by LC/MS/MS analysis; assay type: ADME, organism-based; parameters: dose 1 mg/kg, route oral; details: in vivo
Outline: (§1)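 Fed rats dosed orally at 1 mg/kg as 0.5% methylcellulose suspension by cassette dosing; bioavailability also uses an iv arm of 0.1 mg/kg in DMA/1,3-butanediol (1:1). Plasma obtained from blood by centrifugation, deproteinized, and measured by LC/MS/MS. Values are averages of three rats.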

[3] = AUC in rat at 1 mg/kg, po administered via cassette dosing by LC/MS/MS analysis; assay type: ADME, organism-based; details: in vivo; outline: as §1
[4] = Mean residence time in rat at 1 mg/kg, po administered via cassette dosing by LC/MS/MS analysis; assay type: ADME, organism-based; details: in vivo; outline: as §1
[5] = Volume of distribution at steady state in rat at 0.1 mg/kg, iv administered via cassette dosing by LC/MS/MS analysis; assay type: ADME, organism-based; details: in vivo, read-out: Vdss
Outline: (§2)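 Cassette dosing iv at 0.1 mg/kg in DMA/1,3-butanediol (1:1) to fed rats. Blood collected after dosing and centrifuged to plasma, which was deproteinized and centrifuged; supernatant concentrations measured by LC/MS/MS.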

[6] = target: T1, Alpha-1D adrenergic receptor (Homo sapiens, UniProt P25100); assay: Displacement of 7-methoxy-[3H]-prazosin from human alpha1D adrenergic receptor expressed in CHO-K1 cell membranes incubated for 60 mins by liquid scintillation counting analysis
T1 sequence (P25100 whole entry): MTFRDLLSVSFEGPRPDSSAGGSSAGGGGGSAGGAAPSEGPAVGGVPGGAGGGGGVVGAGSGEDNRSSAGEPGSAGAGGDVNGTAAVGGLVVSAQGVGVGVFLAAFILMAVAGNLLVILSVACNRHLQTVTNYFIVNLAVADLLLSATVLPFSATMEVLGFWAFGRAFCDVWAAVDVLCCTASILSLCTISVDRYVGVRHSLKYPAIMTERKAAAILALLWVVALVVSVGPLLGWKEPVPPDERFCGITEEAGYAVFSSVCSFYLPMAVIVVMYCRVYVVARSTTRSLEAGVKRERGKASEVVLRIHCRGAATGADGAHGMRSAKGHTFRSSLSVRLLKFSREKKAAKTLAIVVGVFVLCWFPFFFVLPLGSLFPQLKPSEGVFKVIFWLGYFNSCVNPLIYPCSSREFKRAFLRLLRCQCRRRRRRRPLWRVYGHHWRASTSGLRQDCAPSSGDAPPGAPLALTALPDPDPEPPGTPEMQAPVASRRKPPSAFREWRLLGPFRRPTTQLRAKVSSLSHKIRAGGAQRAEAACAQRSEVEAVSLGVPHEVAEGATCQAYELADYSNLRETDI
Outline: (§3)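 CHO-K1 stable-line membranes (10 µg protein), 2.5 nmol/L ligand, Tris-HCl pH 7.5 with MgCl2, EDTA and 0.5% BSA, 12 compound concentrations, room temperature. Filtered and counted; nonspecific binding with 10 µmol/L phentolamine. IC50 by logistic regression, converted to Ki by Cheng-Prusoff with Kd 0.93 (α1A), 0.35 (α1B), 0.26 (α1D) nmol/L. Triplicate mean, 95% CI.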

Homo sapiens [7] = species: Homo sapiens; assay: Selectivity ratio of Ki for human alpha1A adrenergic receptor to Ki for human alpha1D adrenergic receptor
Outline: (§4)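 Membranes from CHO-K1 cells stably expressing human α1A, α1B or α1D receptors (10 µg protein) incubated 60 min at room temperature with 2.5 nmol/L 7-methoxy[3H]-prazosin and 12 compound concentrations in Tris-HCl pH 7.5 buffer with MgCl2, EDTA, 0.5% BSA. Bound counts taken after filtration; nonspecific binding defined with 10 µmol/L phentolamine.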

hERG (KCNH2) = hERG (KCNH2) (Homo sapiens, UniProt Q12809); assay: Inhibition of human ERG channel expressed in CHO cells assessed as peak tail current at 10 uM incubated for 5 mins by patch-clamp assay; assay type: cell-based; details: CHO cells expressing human ERG channel
hERG (KCNH2), sequence (Q12809 whole entry): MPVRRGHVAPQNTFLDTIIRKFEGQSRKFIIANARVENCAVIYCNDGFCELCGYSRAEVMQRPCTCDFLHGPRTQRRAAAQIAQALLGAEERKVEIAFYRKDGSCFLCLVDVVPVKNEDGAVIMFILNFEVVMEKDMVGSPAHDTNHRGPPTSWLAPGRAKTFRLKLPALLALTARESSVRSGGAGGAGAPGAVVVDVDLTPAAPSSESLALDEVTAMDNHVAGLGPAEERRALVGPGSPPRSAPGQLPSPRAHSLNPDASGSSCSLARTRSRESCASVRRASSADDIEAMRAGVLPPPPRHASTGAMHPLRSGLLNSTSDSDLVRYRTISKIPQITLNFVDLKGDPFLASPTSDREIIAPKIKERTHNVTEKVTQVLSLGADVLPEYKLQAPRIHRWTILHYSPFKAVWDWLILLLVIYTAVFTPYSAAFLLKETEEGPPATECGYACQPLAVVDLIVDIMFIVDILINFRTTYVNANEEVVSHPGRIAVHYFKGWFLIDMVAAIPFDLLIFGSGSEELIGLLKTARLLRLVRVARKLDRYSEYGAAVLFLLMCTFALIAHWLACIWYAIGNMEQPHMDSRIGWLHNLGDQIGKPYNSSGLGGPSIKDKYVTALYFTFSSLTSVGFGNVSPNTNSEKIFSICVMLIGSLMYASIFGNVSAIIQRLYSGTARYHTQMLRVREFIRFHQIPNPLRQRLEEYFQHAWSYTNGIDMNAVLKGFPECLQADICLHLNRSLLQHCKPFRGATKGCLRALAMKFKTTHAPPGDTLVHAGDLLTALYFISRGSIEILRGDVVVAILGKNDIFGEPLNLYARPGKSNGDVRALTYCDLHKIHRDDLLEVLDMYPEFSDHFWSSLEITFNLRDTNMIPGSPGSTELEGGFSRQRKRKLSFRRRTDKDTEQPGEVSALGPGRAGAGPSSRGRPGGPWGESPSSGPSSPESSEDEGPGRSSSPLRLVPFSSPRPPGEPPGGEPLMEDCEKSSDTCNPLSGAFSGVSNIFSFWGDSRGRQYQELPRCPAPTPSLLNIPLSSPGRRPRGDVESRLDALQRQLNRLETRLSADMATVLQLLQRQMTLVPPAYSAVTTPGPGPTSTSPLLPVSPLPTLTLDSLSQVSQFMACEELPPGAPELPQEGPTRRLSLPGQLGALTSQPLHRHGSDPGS
Outline: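 CHO cells stably expressing hERG, grown at 32 °C, 5% CO2 in Ham's F-12 with 10% FBS and 500 µg/mL Geneticin. Population patch clamp with PBS (Ca/Mg) outside, KCl/MgCl2/EGTA/HEPES pH 7.3 inside, amphotericin B perforation. Holding −80 mV, step to 40 mV 2 s, then −50 mV 2 s. Peak tail current taken before and after 5 min compound exposure, inhibition = 100 − post/pre×100, n = 3 or 4.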

[8] = Oral bioavailability in rat at 1 mg/kg administered via cassette dosing by LC/MS/MS analysis; assay type: ADME, organism-based; details: in vivo; outline: as §1
Rattus norvegicus [9] = assay: Reduction of urinary frequency in po dosed Sprague-Dawley rat with cyclophosphamide-induced cystitis assessed as increased voiding intervals administered at voiding intervals less <7.2 mins measured after 5 to 35 mins by cystometrogram; assay type: functional; details: Urine, read-out: MED
Homo sapiens [10] = species: Homo sapiens; assay: Selectivity ratio of Ki for human alpha1B adrenergic receptor to Ki for human alpha1D adrenergic receptor; outline: as §4
[11] = Total clearance in rat at 0.1 mg/kg, iv administered via cassette dosing by LC/MS/MS analysis; assay type: ADME, organism-based; details: in vivo; outline: as §2
[12] = target: T2, Alpha-1A adrenergic receptor (Homo sapiens, UniProt P35348); assay: Displacement of 7-methoxy-[3H]-prazosin from human alpha1A adrenergic receptor expressed in CHO-K1 cell membranes incubated for 60 mins by liquid scintillation counting analysis; outline: as §3
T2 sequence (P35348 whole entry): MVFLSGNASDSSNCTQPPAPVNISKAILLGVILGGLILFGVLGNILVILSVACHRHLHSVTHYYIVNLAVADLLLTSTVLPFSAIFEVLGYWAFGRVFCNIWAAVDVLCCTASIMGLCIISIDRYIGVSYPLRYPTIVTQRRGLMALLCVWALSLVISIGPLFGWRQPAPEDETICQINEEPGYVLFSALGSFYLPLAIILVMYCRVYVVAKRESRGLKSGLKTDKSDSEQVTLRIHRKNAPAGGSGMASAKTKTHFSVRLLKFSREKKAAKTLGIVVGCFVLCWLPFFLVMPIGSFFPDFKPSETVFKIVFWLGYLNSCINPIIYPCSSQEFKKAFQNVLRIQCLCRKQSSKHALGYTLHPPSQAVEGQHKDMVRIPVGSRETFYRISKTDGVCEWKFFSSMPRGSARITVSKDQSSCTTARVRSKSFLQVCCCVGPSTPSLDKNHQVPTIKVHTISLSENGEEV

[13] = target: T3, 5-hydroxytryptamine receptor 1A (Homo sapiens, UniProt P08908); assay: Inhibition of 5-HT 1A receptor (unknown origin)
T3 sequence (P08908 whole entry): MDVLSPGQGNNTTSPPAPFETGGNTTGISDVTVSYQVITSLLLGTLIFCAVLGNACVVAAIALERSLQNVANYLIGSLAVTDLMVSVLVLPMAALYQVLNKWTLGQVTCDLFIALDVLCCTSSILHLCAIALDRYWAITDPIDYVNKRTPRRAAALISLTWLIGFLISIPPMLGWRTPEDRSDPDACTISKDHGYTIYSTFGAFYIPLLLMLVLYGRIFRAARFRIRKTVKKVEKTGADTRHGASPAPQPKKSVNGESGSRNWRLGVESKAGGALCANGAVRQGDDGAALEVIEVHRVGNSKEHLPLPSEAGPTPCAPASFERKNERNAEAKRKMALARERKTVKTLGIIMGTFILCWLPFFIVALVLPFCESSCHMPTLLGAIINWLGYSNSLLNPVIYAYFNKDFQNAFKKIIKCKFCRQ

[14] = target: T4, Alpha-1B adrenergic receptor (Homo sapiens, UniProt P35368); assay: Displacement of 7-methoxy-[3H]-prazosin from human alpha1B adrenergic receptor expressed in CHO-K1 cell membranes incubated for 60 mins by liquid scintillation counting analysis; outline: as §3
T4 sequence (P35368 whole entry): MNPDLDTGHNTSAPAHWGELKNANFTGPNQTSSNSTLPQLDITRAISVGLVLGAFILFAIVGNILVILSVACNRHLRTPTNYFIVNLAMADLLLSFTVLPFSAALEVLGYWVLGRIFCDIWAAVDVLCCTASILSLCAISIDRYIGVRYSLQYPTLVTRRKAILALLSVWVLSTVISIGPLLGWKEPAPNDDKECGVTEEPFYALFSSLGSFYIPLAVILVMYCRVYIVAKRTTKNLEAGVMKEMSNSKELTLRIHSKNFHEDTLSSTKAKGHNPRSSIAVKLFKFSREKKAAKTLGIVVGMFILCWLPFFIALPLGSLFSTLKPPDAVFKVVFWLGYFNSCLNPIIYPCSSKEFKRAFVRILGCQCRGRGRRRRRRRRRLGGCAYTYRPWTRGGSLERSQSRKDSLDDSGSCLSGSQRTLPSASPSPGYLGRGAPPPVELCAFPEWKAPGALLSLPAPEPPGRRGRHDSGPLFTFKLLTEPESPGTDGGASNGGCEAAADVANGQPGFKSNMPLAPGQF

Row | Structure (SMILES) | pKi [6] | inhibition at 5 min, 10 µM (hERG (KCNH2)) [%] | other results
1 | N=c1c(C(N)=O)cc(Cl)cn1-c1ccccc1 | < 6.03 | – | –
2 | CC(c1cccc(Cl)c1)n1cc(Cl)cc(C(N)=O)c1=N (configuration not stated) | 9.18 | 48 | –
3 | N=c1c(C(N)=O)cc(Cl)cn1Cc1ccccc1 | 7.52 | – | pKi [12]: < 5.57; pIC50 [13]: < 6.00; pKi [14]: < 5.92
4 | N=c1c(C(N)=O)cc(Cl)cn1Cc1cccc(Cl)c1 | 8.59 | 47 | –
5 | CCNC(=O)c1cc(Cl)cn(Cc2ccccc2)c1=N | < 6.03 | – | –
6 | N=c1c(C(N)=O)cc(Cl)cn1Cc1cccnc1 | 6.60 | – | –
7 | N#Cc1ccc(Cn2cc(Cl)cc(C(N)=O)c2=N)cc1Cl | 7.96 | 74 | –

Now from value to compound, other results behind:

Row | pKi [6] | Structure (SMILES) | inhibition at 5 min, 10 µM (hERG (KCNH2)) [%] | other results
8 | 8.80 | C[C@H](c1cccc(C#N)c1)n1cc(Cl)cc(C(N)=O)c1=N [(R)-9s] | 25 | inhibition (Rattus norvegicus [1]): Dose-dependent effect; ED50 (Rattus norvegicus [1]; read-out: ID50 (the source's name)): 4.4 µg/kg; inhibition (Urinary bladder): Dose-dependent effect; IC30 (Urinary bladder; 0.5 h): 0.015 µM; Cmax [2]: 0.142 µg/mL; AUC [3]: 0.368 µg·h/mL; MRT [4]: 3.14 h; Vd [5]: 4.68 L/kg; Ratio Ki (Homo sapiens [7]): > 1700; bioavailability [8]: 86%; minimal effective dose (Rattus norvegicus [9]): 10 µg/kg; Ratio Ki (Homo sapiens [10]): > 750; clearance [11]: 2.35 L/h/kg
9 | 7.27 | N=c1c(C(N)=O)cc(Cl)cn1CCCc1ccccc1 | – | –
10 | < 6.03 | NC(=O)c1cc(Cl)cn(Cc2ccccc2)c1=O | – | –
11 | 7.59 | N=c1c(C(N)=O)cc(Cl)cn1Cc1cccc(C(N)=O)c1 | – | –
12 | 6.89 | C[C@@H](c1cccc(C#N)c1)n1cc(Cl)cc(C(N)=O)c1=N [(S)-9s] | 57 | –
13 | 7.80 | N=c1c(C(N)=O)cc(Cl)cn1CCc1ccccc1 | – | –
14 | 9.07 | N#Cc1cc(Cl)cc(Cn2cc(Cl)cc(C(N)=O)c2=N)c1 | 71 | –
15 | 8.03 | CS(=O)(=O)c1ccc(Cn2cc(Cl)cc(C(N)=O)c2=N)cc1Cl | 13 | –
16 | 8.43 | N=c1c(C(N)=O)cc(Cl)cn1Cc1cc(Cl)cc(C(N)=O)c1 | 13 | Cmax [2]: 0.0032 µg/mL; AUC [3]: 0.0108 µg·h/mL; MRT [4]: 2.47 h; Vd [5]: 3.21 L/kg; Ratio Ki (Homo sapiens [7]): > 730; bioavailability [8]: 3%; Ratio Ki (Homo sapiens [10]): > 320; clearance [11]: 2.83 L/h/kg
17 | 8.07 | N#Cc1ccc(Cl)cc1Cn1cc(Cl)cc(C(N)=O)c1=N | 59 | –
18 | 8.47 | CC(c1cccc(C#N)c1)n1cc(Cl)cc(C(N)=O)c1=N (configuration not stated) | 32 | –
